The target of experiment [1] is T1, DNA topoisomerase (Bos taurus) (UniProt A0JN73).
T1 sequence (whole entry): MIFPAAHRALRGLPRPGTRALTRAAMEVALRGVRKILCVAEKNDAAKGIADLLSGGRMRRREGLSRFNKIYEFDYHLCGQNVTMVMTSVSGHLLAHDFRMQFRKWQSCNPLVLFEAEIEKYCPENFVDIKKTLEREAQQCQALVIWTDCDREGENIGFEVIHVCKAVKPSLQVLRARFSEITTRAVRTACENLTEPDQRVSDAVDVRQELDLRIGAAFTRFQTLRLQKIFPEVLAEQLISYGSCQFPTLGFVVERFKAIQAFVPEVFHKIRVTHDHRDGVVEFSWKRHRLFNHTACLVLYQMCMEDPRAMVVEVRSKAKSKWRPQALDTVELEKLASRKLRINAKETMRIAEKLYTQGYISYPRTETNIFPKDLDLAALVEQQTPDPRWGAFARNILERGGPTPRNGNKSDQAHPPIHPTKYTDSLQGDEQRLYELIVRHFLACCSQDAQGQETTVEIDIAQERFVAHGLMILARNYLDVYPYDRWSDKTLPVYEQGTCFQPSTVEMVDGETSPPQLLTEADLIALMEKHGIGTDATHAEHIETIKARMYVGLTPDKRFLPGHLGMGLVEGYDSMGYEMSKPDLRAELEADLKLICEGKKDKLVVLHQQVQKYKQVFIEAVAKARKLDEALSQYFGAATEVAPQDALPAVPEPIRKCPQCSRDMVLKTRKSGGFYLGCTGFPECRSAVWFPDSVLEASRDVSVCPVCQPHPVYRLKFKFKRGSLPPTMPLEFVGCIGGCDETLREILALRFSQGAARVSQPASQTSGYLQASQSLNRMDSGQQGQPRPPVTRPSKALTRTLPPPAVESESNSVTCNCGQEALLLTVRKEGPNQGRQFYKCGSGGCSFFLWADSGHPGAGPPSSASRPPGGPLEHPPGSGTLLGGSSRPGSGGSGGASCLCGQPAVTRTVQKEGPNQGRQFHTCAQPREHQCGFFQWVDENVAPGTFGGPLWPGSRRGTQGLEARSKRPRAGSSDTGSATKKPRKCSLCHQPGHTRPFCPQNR
Nature of the experiment: Induction of calf thymus Topo 1-pBR322 DNA cleavage complex formation assessed as nicked DNA formation at 0.5 to 10 uM after 30 mins by optical density analysis. The method in brief: (§1)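 Calf thymus Topo I (10 units) with 0.1 µg supercoiled pBR322 and compound (0.5–50 µM) in Topo I buffer pH 7.5, 6 min at 37 °C. Complexes trapped with SDS then NaEDTA, proteinase K 30 min at 45 °C, heated 70 °C for 2 min, 1% agarose gel with ethidium bromide. Nicked DNA quantified by optical density.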

The nature of experiment [2]: Cytotoxicity against human HL60 cells after 48 hrs by MTT assay. Type of experiment: functional, cell-based. The following applies: HL-60, 48 h. The method in brief:
(§2)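 Cells seeded 1 × 10^4 per well and incubated overnight, then given compound at 0–50 µM for 48 h. MTT added (20 µL of 5 mg/mL stock) for 4 h at 37 °C; formazan dissolved in DMSO, absorbance read at 570 nm. Triplicates; IC50 from mean OD versus concentration curves.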
Background: Tetrazolium assays rely on reduction of a dye to a coloured formazan, in cell work by metabolically active cells.

Experiment [3] addresses T2, DNA topoisomerase 1 (Homo sapiens) (UniProt P11387).
T2 sequence (whole entry): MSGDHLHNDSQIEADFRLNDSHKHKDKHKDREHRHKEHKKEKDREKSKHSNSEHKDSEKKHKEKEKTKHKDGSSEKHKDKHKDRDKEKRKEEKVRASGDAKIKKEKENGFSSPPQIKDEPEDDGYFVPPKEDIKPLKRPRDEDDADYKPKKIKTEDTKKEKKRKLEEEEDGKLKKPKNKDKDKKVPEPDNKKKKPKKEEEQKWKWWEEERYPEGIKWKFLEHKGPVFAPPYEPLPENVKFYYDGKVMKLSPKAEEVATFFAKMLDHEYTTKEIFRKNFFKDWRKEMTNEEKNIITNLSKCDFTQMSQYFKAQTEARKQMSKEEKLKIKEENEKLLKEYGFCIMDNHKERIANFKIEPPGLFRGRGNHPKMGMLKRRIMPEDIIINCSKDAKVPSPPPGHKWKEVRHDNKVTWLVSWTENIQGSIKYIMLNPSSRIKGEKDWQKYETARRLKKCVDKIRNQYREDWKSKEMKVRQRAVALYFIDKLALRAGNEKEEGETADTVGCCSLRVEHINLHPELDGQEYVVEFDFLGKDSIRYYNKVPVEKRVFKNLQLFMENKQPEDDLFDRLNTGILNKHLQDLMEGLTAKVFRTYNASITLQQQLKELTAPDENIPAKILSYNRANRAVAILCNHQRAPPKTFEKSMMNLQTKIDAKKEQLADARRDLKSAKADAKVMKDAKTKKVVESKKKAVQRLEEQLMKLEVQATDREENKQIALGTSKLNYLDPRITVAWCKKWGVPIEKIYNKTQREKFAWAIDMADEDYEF
Nature of the experiment: Inhibition of Topo 1 (unknown origin)-mediated relaxation of supercoiled pBR322 plasmid at 25 uM after 30 mins by agarose gel electrophoresis. The method in brief:
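Topo I with supercoiled pBR322 and compound, 30 min at 37 °C. Stopped with SDS/bromophenol blue/glycerol dye; run on 1% agarose gel in TAE for 1 h and stained with Gel Red.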

The subject of experiment [4] is K562. Nature of the experiment: Cytotoxicity against human K562 cells after 48 hrs by MTT assay. The note with it: K562, 48 h. Type of experiment: functional, cell-based. The method in brief:
as §2

The target in experiment [5] is T1, DNA topoisomerase (Bos taurus). Nature of the experiment: Induction of calf thymus Topo 1-pBR322 DNA cleavage complex formation assessed as nicked DNA formation at 25 to 50 uM after 30 mins by optical density analysis relative to control. The gist of the method: as §1
The target in experiment [6] is T2, DNA topoisomerase 1 (Homo sapiens). Nature of the experiment: Induction of Topo 1-DNA cleavage complex formation in human HL60 cells after 1 hr by ICE assay. The format is cell-based. The note with it: HL-60. The method in brief: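 Mid-log phase HL-60 cells exposed to 2, 5 or 10 µM compound (DMSO vehicle 1.0% v/v) for 1 h, then lysed in DNAzol. DNA was ethanol-precipitated, redissolved and quantified. 2 µg DNA in 25 mM NaH2PO4 pH 6.5 was blotted onto nitrocellulose. Covalent Topo I was probed with rabbit anti-human Topo I (1:1000) and HRP secondary (1:3000), read by chemiluminescence.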

The target in experiment [7] is DNA topoisomerase 2-alpha (Homo sapiens) (UniProt P11388). As to the kind of experiment: Inhibition of human Topo 2-mediated relaxation of supercoiled pBR322 plasmid at 25 to 50 uM after 30 mins by agarose gel electrophoresis.
Chain of DNA topoisomerase 2-alpha (Homo sapiens) (P11388 whole entry, the tested form may be a part): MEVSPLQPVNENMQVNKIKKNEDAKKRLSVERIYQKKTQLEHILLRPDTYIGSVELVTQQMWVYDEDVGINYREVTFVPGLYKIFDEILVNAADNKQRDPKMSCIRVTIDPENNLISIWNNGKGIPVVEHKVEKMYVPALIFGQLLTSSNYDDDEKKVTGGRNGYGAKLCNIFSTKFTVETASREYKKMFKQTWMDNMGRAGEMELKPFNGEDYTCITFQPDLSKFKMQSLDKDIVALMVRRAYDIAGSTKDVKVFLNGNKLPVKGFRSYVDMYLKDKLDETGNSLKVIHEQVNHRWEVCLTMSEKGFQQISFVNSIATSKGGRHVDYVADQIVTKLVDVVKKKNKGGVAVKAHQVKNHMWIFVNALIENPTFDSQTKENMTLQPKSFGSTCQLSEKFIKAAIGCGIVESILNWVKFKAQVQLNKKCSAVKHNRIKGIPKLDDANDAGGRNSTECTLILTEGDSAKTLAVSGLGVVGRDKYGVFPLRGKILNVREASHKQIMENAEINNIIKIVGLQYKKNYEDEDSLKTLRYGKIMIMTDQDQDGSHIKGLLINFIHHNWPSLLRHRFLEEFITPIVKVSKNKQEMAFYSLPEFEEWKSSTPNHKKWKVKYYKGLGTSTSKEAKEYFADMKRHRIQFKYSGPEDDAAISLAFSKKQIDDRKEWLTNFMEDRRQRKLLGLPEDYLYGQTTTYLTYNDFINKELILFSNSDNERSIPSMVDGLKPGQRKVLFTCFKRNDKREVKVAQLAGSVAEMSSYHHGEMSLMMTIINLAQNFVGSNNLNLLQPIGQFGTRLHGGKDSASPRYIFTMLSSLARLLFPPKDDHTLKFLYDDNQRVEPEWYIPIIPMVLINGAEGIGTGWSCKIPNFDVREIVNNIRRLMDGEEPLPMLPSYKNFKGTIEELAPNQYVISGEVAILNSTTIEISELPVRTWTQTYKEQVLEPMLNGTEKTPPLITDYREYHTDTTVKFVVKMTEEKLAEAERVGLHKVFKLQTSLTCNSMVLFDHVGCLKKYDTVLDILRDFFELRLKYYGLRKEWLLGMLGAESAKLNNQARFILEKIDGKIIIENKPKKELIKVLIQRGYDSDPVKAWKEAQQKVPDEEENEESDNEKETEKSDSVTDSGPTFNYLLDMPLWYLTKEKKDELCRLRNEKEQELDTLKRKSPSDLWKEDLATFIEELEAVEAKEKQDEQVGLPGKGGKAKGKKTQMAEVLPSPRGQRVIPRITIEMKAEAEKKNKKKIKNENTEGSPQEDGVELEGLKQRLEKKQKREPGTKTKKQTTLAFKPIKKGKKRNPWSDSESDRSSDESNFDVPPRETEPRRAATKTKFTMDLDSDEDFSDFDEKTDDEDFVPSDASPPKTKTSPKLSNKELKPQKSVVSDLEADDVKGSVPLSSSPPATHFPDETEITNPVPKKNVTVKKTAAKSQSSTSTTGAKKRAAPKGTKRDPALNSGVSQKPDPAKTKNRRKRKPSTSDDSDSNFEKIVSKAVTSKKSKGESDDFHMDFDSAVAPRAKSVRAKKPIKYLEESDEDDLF
The target is the same in experiment [8]. Nature of the experiment: Induction of human Topo 2-pBR322 DNA cleavage complex formation assessed as linear DNA formation at 10 to 50 uM by agarose gel electrophoresis.
Experiment [9] relates to A549. As to the kind of experiment: Cytotoxicity against human A549 cells after 48 hrs by MTT assay. The format is functional, cell-based. The following applies: A549, 48 h. The method in brief: as §2
The subject of experiment [10] is HeLa. As to the kind of experiment: Cytotoxicity against human HeLa cells after 48 hrs by MTT assay. The format is functional, cell-based. The gist of the method:
as §2

Experiment [11] concerns Calf thymus DNA. Nature of the experiment: Binding affinity to calf thymus DNA at 15 uM after 5 mins by UV-vis spectrometry. Type of experiment: nucleic-acid assay. The note with it: Bos taurus. The method in brief: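 Compound at 15 µM in DPBS pH 7.4 with 1% DMSO, titrated with CT-DNA (0–24 µM, quantified at 260 nm, ε 13,200 M(bp)-1 cm-1). Equilibrated 5 min at room temperature; absorption spectra recorded 400–600 nm; Kapp derived from titration.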

Experiment [12] has as its target T1, DNA topoisomerase (Bos taurus). As to the kind of experiment: Induction of calf thymus Topo 1-pBR322 DNA cleavage complex formation assessed as nicked DNA formation at 10 uM after 30 mins by optical density analysis relative to control. The gist of the method:
as §1

Experiment [13] deals with Nucleic Acid. Nature of the experiment: Binding affinity to Escherichia coli pBR322 DNA assessed as DNA intercalation activity compound preincubated at 5 to 100 uM for 10 mins before enzyme addition by DNA unwinding assay in presence of topoisomerase 1. The format is nucleic-acid assay.
For experiment [14], the system named is Nucleic Acid. As to the kind of experiment: Binding affinity to Escherichia coli pBR322 DNA assessed as DNA intercalation activity compound preincubated for 10 mins before enzyme addition by DNA unwinding assay in presence of topoisomerase 1. The format is nucleic-acid assay.
In experiment [15] the target is T1, DNA topoisomerase (Bos taurus). As to the kind of experiment: Induction of calf thymus Topo 1-pBR322 DNA cleavage complex formation assessed as nicked DNA formation after 30 mins by agarose gel electrophoresis. The gist of the method:
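Calf thymus Topo I (10 units) with 0.1 µg supercoiled pBR322 and 0.5–50 µM compound in Topo I buffer (pH 7.5) for […]. Complexes trapped with SDS then NaEDTA, followed by proteinase K for 30 min at 45 °C. Samples run on 1% agarose gel containing 0.5 µg/mL ethidium bromide. Nicked DNA quantified by optical density.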

Experiment [16] deals with DNA topoisomerase 2-alpha (Homo sapiens) (UniProt P11388). Nature of the experiment: Competitive inhibition of human Topo 2 ATPase domain expressed in yeast BCY123 strain after 1 hr by Lineweaver-Burk plot method. The gist of the method:
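Human Topo II ATPase domain expressed in yeast BCY123 and purified. Assay buffer: 100 mM Tris-HCl pH 7.4, 20 mM KCl, 6 mM MgCl2. ATP at 250, 500, 800, 1,000 and 2000 µM at each fixed compound level (0, 5, 25, 50, 100 µM), 1 h at 37 °C. Phosphate read by malachite green at 620 nm.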

Experiment [17] has the same target. As to the kind of experiment: Inhibition of human Topo 2-mediated relaxation of supercoiled pBR322 plasmid at 25 uM after 30 mins by agarose gel electrophoresis.
Experiment [18] shares this target. Nature of the experiment: Inhibition of human Topo 2 ATPase domain expressed in yeast BCY123 strain at 25 uM after 1 hr by nonisotopic malachite green assay. The method in brief: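 Human Topo II ATPase domain overexpressed in yeast BCY123 and purified. Assay buffer: 100 mM Tris-HCl pH 7.4, 20 mM KCl, 6 mM MgCl2. Reaction of 25 µL with compound, started with 1 mM ATP, 1 h at 37 °C. Phosphate detected with malachite green at OD620. No-enzyme background set as 100% inhibition and enzyme-only as 0%.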

Activity calls are given as the source filed them. The calls are words filed in the database; no cut-off is given here.

This is an account of results in ChEMBL document CHEMBL3407378, “Design, synthesis and biological evaluation of novel 7-alkylamino substituted benzo[a]phenazin derivatives as dual topoisomerase I/II inhibitors” (Eur J Med Chem, 2015).

The term IC50 denotes the concentration that gives 50% inhibition. In the case of `CN(C)CCCCn1c2cc(=O)c3ccccc3c-2nc2ccccc21`, the Activity entry in experiment [1] and in experiment [6] was “Dose-dependent effect” throughout. The half-inhibitory concentration (IC50) in experiment [2] came out at 0.38 µM; in [4] it was 4.73 µM; in [9], 16.3 µM; in experiment [10], 21.4 µM. Besides, in experiment [3], the “Topo I relaxation inhibition (active/not active)” value was “Active”. Further, the outcome in experiment [5] and in [13] was Active. Moreover, in experiment [7], the “Topo 2 inhibition (active/not active)” value was “Active”. Further, the outcome in experiment [8] was inactive. Besides, the Kapp in [11] was 4.83 ×10⁵ /M. Also, the fold change (FC) in experiment [12] turned out to be 2.5.

Turning to `CC[n+]1c(-c2ccccc2)c2cc(N)ccc2c2ccc(N)cc21`, the Activity entry in experiment [14] was “Dose-dependent effect”.

Take `CC[C@@]1(O)C(=O)OCc2c1cc1n(c2=O)Cc2cc3ccccc3nc2-1` [CAMPTOTHECIN]: the 50% inhibitory concentration (IC50) is 0.07 µM in experiment [2], 5.37 µM in [4], 26.4 µM in experiment [9] and 11.6 µM in [10]. In addition, the Activity result in experiment [6] and in experiment [15] was “Dose-dependent effect” in each case.

As usually defined, the inhibition is the drop in the measured response relative to a control, in per cent. `COc1ccc2c3nc4ccc(OC)cc4n(CCCN(C)C)c-3cc(=O)c2c1`: the IC50 in experiment [2] worked out at 0.09 µM; in experiment [4], 8.73 µM; in experiment [9] it was 26.4 µM; in experiment [10] it was 18.2 µM. For the same compound, the inhibition result in experiment [16] was “Dose-dependent effect”; in [18], 78%. Besides, the “Topo 2 inhibition (active/not active)” value in experiment [17] was “Active”.
